From ChEMBL document CHEMBL4823286, “Synthesis and evaluation of novel 2,4-diaminopyrimidines bearing a sulfoxide moiety as anaplastic lymphoma kinase (ALK) inhibition agents” (Bioorg Med Chem Lett, 2021)

Tests used:
[1] = test system: NCI-H2228; assay: Antiproliferative activity against human NCI-H2228 cells assessed as inhibition of cell proliferation measured by CCK8 assay; type: functional, cell-based
Outline: (§1)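 Cell proliferation inhibition; IC50 given as mean ± SD of three independent experiments.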

[2] = test system: BaF3; assay: Antiproliferative activity against mouse BaF3 cells overexpressing ALK assessed as inhibition of cell proliferation measured by CCK8 assay; type: functional, cell-based; outline: as §1

An IC50 [1] of 82.9 nM and an IC50 [2] of 32.3 nM were found for `COc1cc(N2CCN(C)CC2)ccc1Nc1ncc(Cl)c(Nc2ccccc2[S+]([O-])C(C)C)n1` (centres undefined) in this work.
An IC50 [1] of 337 nM and an IC50 [2] of 79.4 nM were found for `CC[S+]([O-])c1cc(F)ccc1Nc1nc(Nc2ccc(N3CCC(N(C)C)CC3)cc2OC)ncc1Cl` (centres undefined) in this work.
